# Shown is part of a subset that was picked to be rich in hits.
# E coli WT inh: growth inhibitors of wild type E. coli, primary screen, strain BW25113 wild type, absorbance readout. E. coli BW25113 growth inhibition, OD600. inhibition, % at 10 µM. 20,000 tested, 0.05% active. AID 552, 2006; in the data active = inhibition above about 40%;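 note: bacteria exposed to compound for 20 hours at 37 °C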
#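 assay system = bacterial strain in a whole-cell growth screen | quantity = inoculum from a 1:1000 dilution of a 1.5 h subculture | buffer or medium = LB broth with 50 µg/mL kanamycin | compound dosing = one dose, 10 µM final | schedule = compound exposure of 20 h at 37 °C | technique = absorbance at 615 nm as a measure of bacterial growth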
# Starred values were filed as active, the others as inactive.
SMILES,E coli WT inh
O=C1CSC(=Nc2cc(Cl)ccc2Cl)N1,1
CCN1CCN(c2cc3c(cc2F)c(=O)c(C(=O)O)cn3C2CC2)CC1,72*
COc1cc2nc(N3CCNCC3)nc(N)c2cc1OC,-16
COC(=O)CSc1nc2sc3c(c2c(=O)n1C1CCCCC1)CCN(C)C3,5
Cc1ccc(S(=O)(=O)N2CCOCC2)cc1C(=O)OCC(=O)N1CCc2ccccc2C1,7
O=C(CCn1c(=O)oc2ccccc21)NCCN1CCOCC1,18
COc1cccc(OCCOc2c(OC)cccc2OC)c1,-2
COc1ccc(S(=O)(=O)N(Cc2ccccc2)Cc2nc(-c3ccccc3)no2)cc1,-18
Cc1ccc(NC(=O)CCSc2nnnn2-c2ccc3c(c2)OCO3)cc1C,-11
COC(=O)c1ccc(CSc2ncnc3c2nnn3-c2ccc(OC)cc2)o1,-2
CCOc1ccccc1C1CC(c2ccc(Br)cc2)Nc2nc(N)nn21 (stereo not given),8
Cc1cc(Cl)ccc1OCc1nc(-c2ccc(O)cc2)n[nH]1,-10
Cc1cccc(C)c1NC(=O)CSc1nnc(CCCCCNC(=O)OC(C)(C)C)o1,-13
CSc1nnnn1-c1cccc(O)c1,-6
CC(=O)c1cc(F)c(N2CCN(C(=O)Cc3ccccc3)CC2)cc1C,0
O=C(Nc1cccc(S(=O)(=O)c2cccc(NC(=O)C3CC3)c2)c1)C1CC1,1
Cc1cccc2cc(CN(Cc3nnnn3Cc3ccco3)C3CCCC3)c3nnnn3c12,-3
Cc1cc(Cn2ccnc2)c(C)cc1Cn1ccnc1,8
O=c1[nH]c2c(s1)C(c1ccco1)C1C3CCC(C3)C1S2 (stereo not given),-2
CC1CCc2cc(F)cc3c(O)c(C(=O)NCC4CCCO4)c(=O)n1c23 (stereo not given),7
COc1ccc(-c2c3c(=O)n(C)c(=O)n(C)c3cn2C2CCCCC2)cc1,-19
CCn1c(Cc2ccccc2)nnc1SCC(=O)Nc1ccc(S(N)(=O)=O)cc1,-16
Cc1cn([C@H]2C[C@H](N=[N+]=[N-])[C@@H](CO)O2)c(=O)[nH]c1=O,72*
OC(CN1CCN(c2ccccc2)CC1)c1ccc2c(c1)CCN2 (stereo not given),3
CN(C)CCCN1C(=O)C(=O)/C(=C(/O)c2ccc3c(c2)OCCO3)C1c1ccccn1 (stereo not given),-20
SMILES,E coli WT inh
C=CCn1c(N)c(C(=O)NCCC2=CCCCC2)sc1=S,6
CCCC1=C(C(=O)OCC)C(c2ccc(O)cc2)n2ncnc2N1 (stereo not given),2
CCn1c(=O)c2cc(S(=O)(=O)NC3CCCCC3)ccc2n(CC)c1=O,-17
CCn1cc(C(=O)O)c(=O)c2cc(F)c(N3CCN(C(=O)Nc4ccccc4)CC3)cc21,63*
CCOC(=O)N1CCN(c2cc3[nH]c(=S)[nH]c3cc2F)CC1,10
CCOC(=O)N1CCN(c2cc3nccnc3cc2F)CC1,-7
C=CCOc1nc2c(c(=O)n(C)c(=O)n2C)n1Cc1c(Cl)cccc1Cl,-5
CCCCS(=O)(=O)NC1=NCN(C2CCN(Cc3ccccc3)CC2)CN1,-4
CCOc1ccc(-c2nc(-c3ccccc3C)no2)cc1,-10
Cc1nnc(Sc2nc(Sc3nnc(C)s3)nc(N3CCN(C)CC3)n2)s1,-16
CCCCN1C(=O)c2ccc(C(=O)NC3=NCCS3)cc2C1=O,-17
O=C(c1ccco1)N1CCN(S(=O)(=O)Cc2ccc(Cl)cc2)CC1,-17
Cc1nnc(SC(=O)N2c3ccccc3Sc3ccccc32)s1,4
Cc1nn(C(=O)c2ccc3c(c2)OCO3)c(N)c1-c1ccccc1,5
O=c1[nH]c(=O)n([C@H]2C[C@H](O)[C@@H](CO)O2)cc1F,17
CCCCC(=O)Nc1ccc(NC(=O)C2CC2)nc1,-2
CC(=O)c1cc(OC(=O)c2ccncc2)ccc1OC(=O)c1ccncc1,-24
COc1ccc(-c2nnnn2CCc2ccccc2)cc1,-19
O=C1c2cccnc2C(=O)N1Cc1ccc2c(c1)OCO2,0
O=C1N[C@@H](Cc2cnc[nH]2)C(=O)N2CCC[C@@H]12,5
CCn1cc(C(=O)O)c(=O)c2cnc(N3CCNCC3)nc21,45*
CCOC(=O)c1cn(CC)c2cc(N3CCOCC3)c(F)cc2c1=O,16
O=S(=O)(CCOc1ccccc1)c1nc2ccccc2[nH]1,-7
Cc1nc2sc(C(c3cccs3)N3CCC(C(N)=O)CC3)c(O)n2n1 (stereo not given),3
CCCCOC(=O)C1Cc2ccccc2C(=O)O1 (stereo not given),-23
CCN(CC)CCCN1C(=O)C(=O)/C(=C(/O)c2ccccc2)C1c1ccccn1 (stereo not given),-4
CC(=O)Nc1cccc(Oc2cc(C#N)c(C#N)cc2N2CCCCCC2)c1,1
CCn1c(SCCC(=O)Nc2ccccc2)nnc1-c1ccc(OC)cc1,-20
COc1ccc(OC)c(N2C(=O)CC(Cc3ccc(C)cc3)C2=O)c1 (stereo not given),5

# Compound activity (PubChem BioAssay)
